Measurements from different studies.
Each line is one published result; the experiments were not run side by side.
Target: Serine/threonine-protein kinase SBK1 (SBK1, Homo sapiens, UniProt Q52WX2)

SMILES | test | setting | endpoint | value
Nc1ncnc2occ(-c3ccc(NC(=O)Nc4cc(C(F)(F)F)ccc4F)cc3)c12 | cell-free assay, inhibitor | 20 µM | remaining signal | 6.7%
O=C(Nc1cnn(-c2csc(C(=O)NC3COC3)c2)c1)Nc1ccccc1Cl | enzyme activity, inhibitor | 5 µM | remaining activity | 99.1%
Cc1ccc(C(=O)Nc2ccc(CN3CCN(C)CC3)c(C(F)(F)F)c2)cc1C#Cc1cnc2cccnn12 | enzyme activity, inhibitor | 23.5 nM | remaining activity | 80%
CN1CC(Oc2cnc(C#N)cc2-c2ccn3nc(NC(=O)C4CC4)cc3c2)C1 | enzyme activity, inhibitor | 1 µM | inhibition | 15%
COc1ccc2c(c1)O[C@H](c1ccc(OC)c(OC)c1)C[C@@H]2NC(=O)C1(c2ccc3c(c2)OC(F)(F)O3)CC1 | cell-free assay, competition with immobilised ligand | 1 µM | remaining binding | 90%
Cc1sc(C(=O)NC2COC2)cc1-n1cc(NC(=O)Nc2c(F)cccc2Cl)cn1 | enzyme activity, inhibitor | 10 µM | remaining activity | 87.5%
COc1cc(Cl)c(C(=O)N[C@@H](CN[C@H]2CC[C@@H](N)CC2)Cc2ccc(C#N)cc2)cc1-c1ccc(CN[C@H](C)c2ccc(C)cc2)o1 | enzyme activity, inhibitor | 1 µM | remaining activity | 98%
CN(c1ccnc(CNc2nc(Nc3ccc4c(c3)CC(=O)N4)ncc2C(F)(F)F)n1)S(C)(=O)=O | cell-free assay, competition with immobilised ligand | 1 µM | remaining binding | 34%
